Activity calls are given as the source filed them. The calls are words filed in the database; no cut-off is given here.
What was measured:
[1] = Inhibition of Saccharomyces sp. alpha-glucosidase assessed as p-nitrophenol release
Method in brief: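 Yeast alpha-glucosidase at 0.2 mU/mL in 10 mM phosphate buffer pH 7.0 was preincubated with compound (1% v/v DMSO final) for 10 min at 37 °C. pNPG substrate (final 0.2 mM) was then added and incubated 10 min at 37 °C. The reaction was basified with Na2CO3, and released p-nitrophenol was read at A405. Triplicates, repeated at least twice, normalized averages, IC50.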

[2] = target: T1, Oxysterols receptor LXR-beta (Homo sapiens, UniProt P55055); assay: Antagonist activity at human LXRbeta expressed in HEK293 cells assessed as inhibition of beta-galactosidase activity by luciferase reporter gene assay; type: functional, cell-based
T1 sequence (P55055 whole entry): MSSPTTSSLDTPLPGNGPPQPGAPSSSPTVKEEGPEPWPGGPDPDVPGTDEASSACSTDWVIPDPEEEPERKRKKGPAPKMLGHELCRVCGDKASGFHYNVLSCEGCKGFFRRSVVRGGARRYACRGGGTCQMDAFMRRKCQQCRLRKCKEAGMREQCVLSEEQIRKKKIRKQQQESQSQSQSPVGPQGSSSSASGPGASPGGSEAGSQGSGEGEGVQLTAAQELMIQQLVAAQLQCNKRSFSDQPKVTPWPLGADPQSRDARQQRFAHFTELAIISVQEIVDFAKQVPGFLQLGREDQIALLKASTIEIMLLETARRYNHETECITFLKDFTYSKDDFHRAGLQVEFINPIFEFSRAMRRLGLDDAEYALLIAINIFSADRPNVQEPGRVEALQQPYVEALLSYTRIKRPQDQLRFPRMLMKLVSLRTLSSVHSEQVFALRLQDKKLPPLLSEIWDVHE

[3] = target: T2, Oxysterols receptor LXR-alpha (Homo sapiens, UniProt Q13133); assay: Antagonist activity at human LXRalpha expressed in HEK293 cells assessed as inhibition of beta-galactosidase activity by luciferase reporter gene assay; type: functional, cell-based
T2 sequence (Q13133 whole entry): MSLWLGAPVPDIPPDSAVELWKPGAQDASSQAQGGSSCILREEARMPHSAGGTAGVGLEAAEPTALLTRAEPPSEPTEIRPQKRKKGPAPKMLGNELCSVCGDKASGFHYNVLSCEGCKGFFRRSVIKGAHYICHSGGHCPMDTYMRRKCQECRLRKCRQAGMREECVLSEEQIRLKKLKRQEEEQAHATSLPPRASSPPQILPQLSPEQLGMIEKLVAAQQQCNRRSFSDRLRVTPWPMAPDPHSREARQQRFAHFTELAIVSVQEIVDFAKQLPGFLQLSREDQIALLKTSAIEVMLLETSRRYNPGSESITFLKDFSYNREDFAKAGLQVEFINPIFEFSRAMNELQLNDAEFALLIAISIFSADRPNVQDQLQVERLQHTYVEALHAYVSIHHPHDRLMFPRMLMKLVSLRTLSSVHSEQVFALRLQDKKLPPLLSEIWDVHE

[4] = target: Liver X receptor (LXR alpha AND LXR beta) (Homo sapiens) (UniProt Q13133+P55055); assay: Selectivity ratio of IC50 for human LXRbeta over IC50 for human LXRalpha; type: protein assay
Saccharomyces sp. = assay: Inhibition of Saccharomyces sp. alpha-glucosidase by non-competitive Lineweaver-Burke analysis

Row | Compound | IC50 [1] | IC50 [2] | IC50 [3] | Selectivity ratio [4] | Activity (Saccharomyces sp.) | Selectivity Index [4]
1 | c1cc2cc(c1)Oc1ccc(cc1)CCc1ccccc1-c1ccc(cc1)CC2 | – | – | – | 11 | – | –
2 | O=C1c2ccccc2C(=O)N1c1ccc(CCc2ccccc2)cc1 | > 100 µM | – | – | – | – | –
3 | COc1ccc(CCc2ccc(N3C(=O)c4ccccc4C3=O)cc2)cc1OC | > 100 µM | 4.3 µM | 4.8 µM | – | – | –
4 | O=C1c2c(Cl)c(Cl)c(Cl)c(Cl)c2C(=O)N1c1cccc(CCc2ccccc2)c1 | > 100 µM | > 30 µM | > 30 µM | – | – | –
5 | O=C1c2ccccc2C(=O)N1c1cccc(CCc2ccccc2)c1 | > 100 µM | – | – | – | – | –
6 | O=C1c2c(Cl)c(Cl)c(Cl)c(Cl)c2C(=O)N1c1ccc(/C=C/c2ccc(O)c(O)c2)cc1 | > 100 µM | > 30 µM | 2.7 µM | – | – | –
7 | COc1ccc(CCc2ccccc2N2C(=O)c3ccccc3C2=O)cc1OC | > 100 µM | – | – | – | – | –
8 | O=C1c2ccccc2C(=O)N1c1ccccc1CCc1ccc(O)c(O)c1 | > 100 µM | > 30 µM | 9.8 µM | – | – | –
9 | O=C1c2c(Cl)c(Cl)c(Cl)c(Cl)c2C(=O)N1c1ccc(CCc2ccc(O)c(O)c2)cc1 | > 100 µM | > 30 µM | 5.1 µM | – | – | –
10 | O=C1c2ccccc2C(=O)N1c1ccc(CCc2ccc(O)c(O)c2)cc1 | > 100 µM | > 3 µM | 1.7 µM | – | – | –
11 | COc1ccc(CCc2ccccc2N2C(=O)c3c(Cl)c(Cl)c(Cl)c(Cl)c3C2=O)cc1OC | > 100 µM | 7.7 µM | 6.1 µM | – | – | –
12 | COc1ccc(/C=C/c2ccc(N3C(=O)c4ccccc4C3=O)cc2)cc1OC | > 100 µM | > 30 µM | 3.8 µM | – | – | –
13 | O=C1c2ccccc2C(=O)N1c1ccc(CCc2ccc(O)cc2)cc1 | > 100 µM | > 30 µM | 2.9 µM | – | – | –
14 | O=C1c2ccccc2C(=O)N1c1ccc(/C=C/c2ccc(O)c(O)c2)cc1 | > 100 µM | > 1 µM | 1.6 µM | – | – | –
15 | O=C1c2c(Cl)c(Cl)c(Cl)c(Cl)c2C(=O)N1c1cccc(CCc2ccc(O)cc2)c1 | > 100 µM | > 30 µM | 3.7 µM | – | – | –
16 | COc1cccc(CCc2ccc(N3C(=O)c4ccccc4C3=O)cc2)c1 | > 100 µM | 3.5 µM | 2.4 µM | – | – | –
17 | COc1ccc(CCc2ccc(N3C(=O)c4ccccc4C3=O)cc2)cc1 | > 100 µM | > 30 µM | 0.2 µM | – | – | > 150

Other lines, results leading:

Row | IC50 [1] | IC50 [2] | IC50 [3] | Selectivity ratio [4] | Activity (Saccharomyces sp.) | Selectivity Index [4] | Compound
18 | > 100 µM | > 3 µM | > 3 µM | – | – | – | O=C1c2c(Cl)c(Cl)c(Cl)c(Cl)c2C(=O)N1c1ccccc1CCc1ccccc1
19 | > 100 µM | > 30 µM | 7.5 µM | – | – | – | O=C1c2ccccc2C(=O)N1c1ccc(CCc2cccc(O)c2)cc1
20 | 20 µM | 17 µM | 15 µM | – | – | – | O=C1c2c(Cl)c(Cl)c(Cl)c(Cl)c2C(=O)N1c1ccccc1CCc1ccc(O)c(O)c1
21 | 13 µM | > 30 µM | 6.6 µM | – | – | – | O=C1c2c(Cl)c(Cl)c(Cl)c(Cl)c2C(=O)N1c1cccc(/C=C/c2ccc(O)c(O)c2)c1
22 | 21 µM | > 30 µM | 3.9 µM | – | – | – | O=C1c2c(Cl)c(Cl)c(Cl)c(Cl)c2C(=O)N1c1ccc(CCc2cccc(O)c2)cc1
23 | > 100 µM | > 30 µM | > 30 µM | – | – | – | COc1ccc(CCc2cccc(N3C(=O)c4ccccc4C3=O)c2)cc1OC
24 | > 100 µM | > 30 µM | 8.8 µM | – | – | – | COc1ccc(CCc2ccc(N3C(=O)c4c(Cl)c(Cl)c(Cl)c(Cl)c4C3=O)cc2)cc1
25 | 83 µM | > 30 µM | > 30 µM | – | – | – | COc1ccc(CCc2cccc(N3C(=O)c4c(Cl)c(Cl)c(Cl)c(Cl)c4C3=O)c2)cc1OC
26 | 17 µM | > 30 µM | > 30 µM | – | – | – | O=C1c2c(Cl)c(Cl)c(Cl)c(Cl)c2C(=O)N1c1ccc(CCc2ccccc2)cc1
27 | 50 µM | > 30 µM | 2.6 µM | – | – | – | O=C1c2c(Cl)c(Cl)c(Cl)c(Cl)c2C(=O)N1c1cccc(CCc2cccc(O)c2)c1
28 | 31 µM | > 30 µM | > 30 µM | – | – | – | O=C1c2c(Cl)c(Cl)c(Cl)c(Cl)c2C(=O)N1c1cccc(/C=C/c2ccccc2)c1
29 | 21 µM | > 30 µM | > 30 µM | – | – | – | O=C1c2c(Cl)c(Cl)c(Cl)c(Cl)c2C(=O)N1c1ccc(/C=C/c2ccccc2)cc1
30 | 16.2 µM | – | – | – | – | – | O=C1c2ccccc2C(=O)N1c1ccccc1CCc1ccccc1
31 | 27 µM | > 30 µM | > 30 µM | – | – | – | COc1ccc(/C=C/c2cccc(N3C(=O)c4c(Cl)c(Cl)c(Cl)c(Cl)c4C3=O)c2)cc1OC
32 | 18 µM | > 30 µM | > 30 µM | – | Active | – | COc1ccc(CCc2ccc(N3C(=O)c4c(Cl)c(Cl)c(Cl)c(Cl)c4C3=O)cc2)cc1OC
33 | 69 µM | > 30 µM | 4.2 µM | – | – | – | COc1cccc(CCc2cccc(N3C(=O)c4c(Cl)c(Cl)c(Cl)c(Cl)c4C3=O)c2)c1
34 | 23 µM | 21 µM | 6.3 µM | – | – | – | O=C1c2c(Cl)c(Cl)c(Cl)c(Cl)c2C(=O)N1c1cccc(CCc2ccc(O)c(O)c2)c1
35 | 90 µM | > 30 µM | > 30 µM | – | – | – | O=C1c2ccccc2C(=O)N1c1ccc(/C=C/c2ccccc2)cc1
36 | 23 µM | > 30 µM | > 30 µM | – | – | – | O=C1c2c(Cl)c(Cl)c(Cl)c(Cl)c2C(=O)N1c1ccc(CCc2ccc(O)cc2)cc1
37 | 49 µM | > 30 µM | 5.5 µM | – | – | – | COc1ccc(CCc2cccc(N3C(=O)c4c(Cl)c(Cl)c(Cl)c(Cl)c4C3=O)c2)cc1
38 | 40 µM | 14 µM | > 20 µM | – | – | – | COc1ccc(/C=C/c2ccc(N3C(=O)c4c(Cl)c(Cl)c(Cl)c(Cl)c4C3=O)cc2)cc1OC
39 | 65 µM | > 30 µM | 6.9 µM | – | – | – | COc1cccc(CCc2ccc(N3C(=O)c4c(Cl)c(Cl)c(Cl)c(Cl)c4C3=O)cc2)c1
40 | 38 µM | 7.6 µM | 6.1 µM | – | – | – | O=C1c2ccccc2C(=O)N1c1cccc(CCc2ccc(O)c(O)c2)c1

Source: ChEMBL document CHEMBL1154095, “Separation of alpha-glucosidase-inhibitory and liver X receptor-antagonistic activities of phenethylphenyl phthalimide analogs and generation of LXRalpha-selective antagonists” (Bioorg Med Chem, 2009)
